Screens: PubChem BioAssay, The Scripps Research Institute Molecular Screening Center
Most compounds without a hit are left out; they make up all but 3.9% or so of the library.
TAAR1 antagonist = human TAAR1 antagonism | CHO RD-HGA16 TAAR1, Fluo-8 calcium fluorescence, antagonist | inhibition, % at 3 µM | 1.5% of 360,000 active | AID 624466;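 active means inhibition above a per-plate cutoff, the mean inhibition of test compounds on that plate plus 3 SD, cut at about 49% in these data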
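test system = CHO RD-HGA16 cells bearing hTAAR1 | replication = singlicate | controls = DMSO-only wells and EC80 β-PEA-stimulated wells | reagent = EC80 β-phenethylamine stimulus | read-out basis = percent inhibition of PEA-evoked calcium signal, max/basal emission ratio | schedule = seeding 17-24 h prior, 75-min 37 °C, 30-min RT dye loading | signal = kinetic Fluo-8 calcium fluorescence measurement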
OX1R antag-1 = blocks the human orexin 1 receptor. O43613. CHO/OX1R cells, Fluo-8 calcium fluorescence, orexin A. inhibition, % at 5 µM. 0.43% of 330,000 active. AID 434989;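 active means inhibition above its plate's threshold, mean inhibition of all tested compounds on the plate plus 3 SD, cut at about 37% in these data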
Target sequence (O43613 whole entry, looked up): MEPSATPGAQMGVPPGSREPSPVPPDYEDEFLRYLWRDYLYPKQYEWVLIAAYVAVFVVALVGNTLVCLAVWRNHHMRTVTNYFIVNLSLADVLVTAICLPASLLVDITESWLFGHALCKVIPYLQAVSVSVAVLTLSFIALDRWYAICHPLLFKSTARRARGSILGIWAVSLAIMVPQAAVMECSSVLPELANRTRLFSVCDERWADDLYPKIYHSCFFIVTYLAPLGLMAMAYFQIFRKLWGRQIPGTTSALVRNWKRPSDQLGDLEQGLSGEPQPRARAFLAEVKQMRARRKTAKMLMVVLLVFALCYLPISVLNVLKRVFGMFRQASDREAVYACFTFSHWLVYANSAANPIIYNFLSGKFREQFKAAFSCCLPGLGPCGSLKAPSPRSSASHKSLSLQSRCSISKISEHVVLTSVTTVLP
TAAR1 agonist = agonists of human TAAR1; CHO RD-HGA16 TAAR1, Fluo-8 calcium fluorescence; vehicle wells 0%, saturating PEA agonist 100%; activation, % at 3 µM; 0.99% of 360,000 active;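 active means activation above the mean activation of all test compounds in the run plus 3 SD, cut at about 38% in these data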
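Repeats: no replicates (n 1) | Material: CHO-derived RD-HGA16 cells with stable Gα16 and human TAAR1 | Technique: Kinetic Fluo-8 calcium fluorescence | Schedule: 17-24 h seeding, 75 min 37 °C dye, 30 min RT | Evaluation: % activation from peak over basal fluorescence ratio, DMSO-to-PEA scaled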
OX1R antag-2 = blocks the human orexin 1 receptor; OX1R-expressing cells, FRET antagonist read-out; inhibition, % at 6.6 µM; 1.8% of 330,000 active; AID 485270; in the data active means inhibition mostly above about 38%, no sharp cut-off; inactive means mostly below about 40%
CHO parental Ca = counter-screen for OX1R antagonists: effect in parental CHO cells | parental CHO-K1, ATP-induced calcium, Fluo-8 fluorescence | inhibition, % at 5.6 µM | 0.63% of 330,000 active;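 active means inhibition above that plate's mean sample inhibition plus 3 SD, cut at about 26% in these data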
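Assay system – parental CHO cells · Reagent – ATP stimulus · Detection – intracellular calcium via Fluo-8 no-wash fluorescent dye · Evaluation – percent inhibition of ATP-evoked calcium rise, normalized to controls · Controls – ATP wells versus no-ATP DMSO wells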
Hits are given with their value; . = inactive; / = not tested or not shown; ! = repeats disagree.

SMILES | TAAR1 antagonist | OX1R antag-1 | TAAR1 agonist | OX1R antag-2 | CHO parental Ca
CCN(CC)C(=O)c1cccc(-c2csc(C(O)c3cccc(Cl)c3)n2)c1 (centres undefined) | 57 | / | . | / | /
Cc1cccn2c(=O)c3cc(C(=O)NC4CCCC4)sc3nc12 | . | . | . | 55 | .
CSc1ccc(CN(C)C(=O)c2ccc(S(=O)(=O)Nc3c(C)n(C)n(-c4ccccc4)c3=O)cc2)cc1 | . | / | . | / | /
COc1cccc(CNc2nc(NCc3ccccc3)nc3ccsc23)c1 | 96 | / | 49 | / | /
CC1=C(C(=O)OCC(Cl)(Cl)Cl)N2C(=O)C(NC(=O)Cc3ccccc3)C2SC1 (centres undefined) | 61 | . | . | . | .
CCN(C(=O)COC(=O)c1ccccc1Nc1ccccc1)c1c(N)n(Cc2ccccc2)c(=O)[nH]c1=O | . | / | . | / | /
NC(=O)CSc1nc(-c2ccccc2)nc2ccccc12 | . | . | . | . | .
Cc1ccc2cc3c(N)c(C(=O)N4CCOCC4)sc3nc2c1 | . | . | . | . | .
CN(C)CCn1c(SCc2ccccc2C#N)nc2c(sc3ccccc32)c1=O | . | . | . | . | .
CCN(CC)c1nc2c(c(=O)n(C)c(=O)n2C)n1CCCc1ccccc1 | . | . | . | . | .
C[C@H](CO)N1C[C@H](C)[C@@H](CN(C)S(=O)(=O)c2ccc(F)cc2)Oc2cc(Br)ccc2S1(=O)=O | . | / | . | / | /
CCN(CC)S(=O)(=O)c1ccc(NC(=O)C2c3ccccc3Oc3ccccc32)cc1 | . | . | 41 | . | .
O=[N+]([O-])c1cccc(CON=Cc2ccccc2O)c1 | . | / | . | / | /
Cc1ccc(-c2cc(C(=O)OCC(=O)NC3CC3)c3ccccc3n2)cc1 | . | . | . | . | .
O=C1c2ccccc2C(=O)c2c(O)c(O)cc(O)c21 | . | . | . | 28 | .
O=C(Nc1c[nH]c(=O)[nH]c1=O)c1cc([N+](=O)[O-])cc([N+](=O)[O-])c1 | . | . | . | 68.6 | .
CCOc1ccccc1C(=O)Nc1ccccc1O | . | . | . | . | .
CS(=O)(=O)N(CC(=O)N1CCCC1)C1CCCCC1 | . | / | . | / | /
S=C1Cc2ccccc2N1 | . | / | 43 | / | /
O=C(O)c1ccc(Nc2nc(-c3ccccc3)cs2)cc1 | . | . | 38 | . | .
CCOc1ccccc1C(=O)Nc1cccc2ccccc12 | . | . | . | 52.7 | .
COC(=O)[C@]12C[C@H](CC(=O)N3CCN(C(=O)C4CC4)CC3)C(=O)N(Cc3ccccc3)C1=C[C@H](C1CCCC1)O[C@@H]2C | . | / | . | / | /
CCC(C)N(Cc1ccc(OC)cc1OC)S(=O)(=O)c1cc(Br)ccc1Br (centres undefined) | . | / | . | / | /
CCOC(=O)c1c(C)oc2c1c(C(c1cccnc1)N1CCOCC1)c(O)c1ccccc12 (centres undefined) | . | . | . | 73 | .
O=[N+]([O-])c1c(Nc2cccc(O)c2)cc(Cl)c2nonc12 | . | 47 | . | 94 | 43
SMILES | TAAR1 antagonist | OX1R antag-1 | TAAR1 agonist | OX1R antag-2 | CHO parental Ca
COCCn1c(SCC(=O)Nc2ccc(NC(=O)c3ccco3)c(OC)c2)nc2ccccc2c1=O | . | . | . | . | .
CC(C)CC1C(=O)N(Cc2cn(Cc3ccco3)nn2)CCS(=O)(=O)N1Cc1ccc(-c2ccccc2)cc1 (centres undefined) | . | / | . | / | /
CCOC(=O)c1sc(NC(=O)CSc2n[nH]c(-c3ccccc3)n2)c(C#N)c1C | . | 46 | . | . | 40
O=C(NC(N1CCOCC1)C(Cl)(Cl)Cl)c1cc([N+](=O)[O-])cc([N+](=O)[O-])c1 (centres undefined) | . | . | . | 73 | .
CCOC(=O)[C@@H](NC(=O)CC[C@H]1O[C@@H](n2ccc(=O)[nH]c2=O)[C@H](O)[C@@H]1O)C(C)C | . | / | . | / | /
COC1=CC(C)C2CC3OC(=O)CC4C(C)=C(OC)C(=O)C(C2(C)C1=O)C34C (centres undefined) | . | / | . | / | /
COc1cc(-c2coc3c(C(=O)NCc4ccc(C(F)(F)F)cc4)cccc23)ccc1O | . | / | . | / | /
CC(C)(C)n1nnnc1C(c1cc2ccccc2o1)N(CCC#N)Cc1ccccc1 (centres undefined) | . | / | . | / | /
CN1CCN(C(=O)c2cc3c(c(-c4cccc(-c5cc6ccccc6o5)c4)n2)[C@H](CCO)N(S(=O)C(C)(C)C)C3)CC1 (some centres undefined) | 50 | / | . | / | /
Cc1ccccc1Nc1c([N+](=O)[O-])cncc1[N+](=O)[O-] | . | . | . | 63.0 | .
CC1(C)C=Cc2c(ccc3c2OC[C@H](c2ccc(O)cc2O)C3)O1 | . | 52 | . | . | 79
COC(=O)c1ccc(OCC2c3cc(OC)c(OC)cc3CCN2C(=O)c2ccco2)cc1 (centres undefined) | 61.4 | . | . | . | .
COC(=O)[C@]12C[C@H](CC(=O)NCc3cccs3)C(=O)N(Cc3ccc4c(c3)OCO4)C1=C[C@H](C(C)(C)C)O[C@@H]2C | . | / | . | / | /
COc1ccccc1NC(=O)c1cc2c(CO)cnc(C)c2oc1=Nc1cc(OC)c(OC)c(OC)c1 | . | . | . | . | .
CC1Cc2nc(SCC(=O)N3CCN(c4ccccc4)CC3)n(CCc3ccccc3)c(=O)c2S1 (centres undefined) | 52.0 | . | . | . | .
C[C@@H]1ON(C)[C@H]2C[C@H]3c4cc(-c5ccc(F)cc5)ccc4CCN3C[C@@H]12 | . | / | . | / | /
O=C(OCc1cc(=O)n2c(n1)sc1ccccc12)c1ccc(O)cc1 | . | . | . | 52.6 | .
N#Cc1cccc(NC(=O)COc2ccc(-n3ccnc3)cc2)c1 | . | . | . | . | 23
CCOC(=O)C1(C(=O)OCC)C(C)CC(=O)N1c1ccccc1OC (centres undefined) | . | / | . | / | /
Clc1ccc(Cc2ccc(SCc3ccccc3)nn2)c(Cl)c1 | 50 | . | . | . | .
Cc1ccccc1OCc1nnc(SCC(=O)O)n1Cc1ccccc1 | . | . | . | . | .
Cc1cccc(OCc2n(CC(=O)OC3CC(C)CCC3C(C)C)c3ccccc3[n+]2C)c1 (centres undefined) | / | 48 | / | . | 51
CCOC(=O)/C(C#N)=C/Nc1ccccc1OC(F)(F)F | . | . | . | . | 45
CCCc1c(-c2cccc(Cl)c2)ncn1CCc1ccccc1OC | 53 | / | . | / | /
O=C(NCCc1ccc(Cl)cc1)Nc1ccc(Cl)cc1 | . | . | 42.3 | . | .
SMILES | TAAR1 antagonist | OX1R antag-1 | TAAR1 agonist | OX1R antag-2 | CHO parental Ca
COc1ccccc1C(=O)N1CCC2CCN(C(=O)OC(C)(C)C)C2C1 (centres undefined) | . | / | . | / | /
CNc1ccc2c3c(cccc13)C(=O)N(C)C2=O | . | 88 | 157 | . | 79
O=c1c2cc3c(nc2[nH]c(=S)n1-c1ccccc1)CCCC3 | . | . | . | . | .
O=C(C(=O)N1CCN(S(=O)(=O)c2ccccc2)CC1)c1cccc(C(F)(F)F)c1 | . | / | . | / | /
CCCCCOC(=O)C1=C(C)Nc2ncnn2C1c1cccs1 (centres undefined) | 56.6 | . | . | . | .
COc1ccccc1-c1cnc2c(c1)C(=O)N([C@@H](C)CO)C[C@@H](C)[C@H](CN(C)C(=O)c1cccnc1)O2 | . | / | . | / | /
